This note sets out measurements from ChEMBL document CHEMBL3627702, “Navigating CYP1A Induction and Arylhydrocarbon Receptor Agonism in Drug Discovery. A Case History with S1P1 Agonists” (J Med Chem, 2015).

A short description of data set [1]: Oral bioavailability in CD rat at 3 mg/kg. The class given is ADME, organism-based. The settings on record: in vivo. In outline:
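Male CD rats cannulated in the femoral and jugular veins, n = 3, crossover design. Day 1: 1 h iv infusion at 1 mg/kg (0.2 mg/mL in ≤5% DMSO/≥95% 10% Kleptose in saline, 5 mL/kg/h). Day 2: oral gavage at 3 mg/kg (0.6 mg/mL in 1% methylcellulose, 5 mL/kg). Blood assayed by LC–MS/MS after acetonitrile precipitation.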

In data set [2] the test system is Rattus norvegicus. Kind of data set: Dose normalized AUC in Sprague-Dawley rat at 30 mg/kg, po QD measured on day 4. The class given is ADME, organism-based. The settings on record: in vivo. The procedure, abridged: (§1)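 Male CD rats (226−325 g), n = 3, given the compound once daily by oral gavage for 4 days. Vehicle was 1% (w/v) methylcellulose aq suspension at 3−6 mg/mL, dosed at 5 mL/kg (target 15−30 mg/kg). Tail vein blood was taken on days 1 and 4 up to 24 h postdose. Blood was diluted 1:1 with water, extracted by acetonitrile protein precipitation and analysed by LC−MS/MS against calibration standards in diluted blood.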

A short description of data set [3]: Cmax in Sprague-Dawley rat at 30 mg/kg, po QD measured on day 1. The class given is ADME, organism-based. The settings on record: in vivo. The arrangement: dose 30 mg/kg, route oral. In outline: as §1
The nature of data set [4]: Cmax in Sprague-Dawley rat at 30 mg/kg, po QD measured on day 4. The arrangement: dose 30 mg/kg, route oral. In kind it is ADME, organism-based. The settings on record: in vivo. In outline: as §1
The subject of data set [5] is CYP1A2. Briefly: Induction of CYP1A2 mRNA expression in Sprague-Dawley rat hepatic microsomes at 30 mg/kg, po QD for 4 days relative to control. In kind it is ADME, organism-based, Liver. Particulars: read-out: FC.
The test system of data set [6] is Rattus norvegicus. Kind of data set: Dose normalized AUC in Sprague-Dawley rat at 30 mg/kg, po QD measured on day 1. In kind it is ADME, organism-based. Particulars: in vivo. The procedure, abridged: as §1
Data set [7] is described as follows: Lipophilicity, log D of the compound at pH 7.4. In kind it is physicochemical. Particulars: buffer.
Data set [8] can be described thus: AUC in Sprague-Dawley rat at 30 mg/kg, po QD measured on day 4. In kind it is ADME, organism-based. Particulars: in vivo. In outline: as §1
The nature of data set [9]: AUC in Sprague-Dawley rat at 30 mg/kg, po QD measured on day 1. The settings on record: in vivo. The class given is ADME, organism-based. The procedure, abridged:
as §1

Data set [10] has as its system CYP1A1. Briefly: Induction of CYP1A1 mRNA expression in Sprague-Dawley rat hepatic microsomes at 30 mg/kg, po QD for 4 days relative to control. In kind it is ADME, organism-based, Liver. The settings on record: read-out: FC. In outline: (§2)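 Male CD rats (226–325 g, n = 3) were dosed by oral gavage once daily for 4 days as a 1% w/v aqueous methylcellulose suspension (3–6 mg/mL, 5 mL/kg). At the end of the study, a left lateral liver lobe section was placed in RNALater and homogenised in TRIzol. RNA was purified, DNase-treated and converted to cDNA, and Cyp1a1 was read on low-density TaqMan arrays.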

Data set [11] deals with CYP1A2. Briefly: Induction of CYP1A2 mRNA expression in Sprague-Dawley rat hepatic microsomes at 15 mg/kg, po QD for 4 days relative to control. Particulars: read-out: FC. In kind it is ADME, organism-based, Liver.
Data set [12] is described as follows: Cmax in Sprague-Dawley rat at 15 mg/kg, po QD measured on day 4. Particulars: in vivo. The arrangement: dose 15 mg/kg, route oral. The class given is ADME, organism-based. In outline: as §1
The nature of data set [13]: AUC in Sprague-Dawley rat at 15 mg/kg, po QD measured on day 4. The class given is ADME, organism-based. Particulars: in vivo. The procedure, abridged: as §1
In data set [14] the test system is Rattus norvegicus. Briefly: Dose normalized AUC in Sprague-Dawley rat at 15 mg/kg, po QD measured on day 4. In kind it is ADME, organism-based. The settings on record: in vivo. In outline: as §1
Data set [15] can be described thus: Cmax in Sprague-Dawley rat at 15 mg/kg, po QD measured on day 1. The class given is ADME, organism-based. The arrangement: dose 15 mg/kg, route oral. Particulars: in vivo. The procedure, abridged: as §1
The nature of data set [16]: AUC in Sprague-Dawley rat at 15 mg/kg, po QD measured on day 1. In kind it is ADME, organism-based. The settings on record: in vivo. In outline:
as §1

Data set [17] deals with Rattus norvegicus. Kind of data set: Dose normalized AUC in Sprague-Dawley rat at 15 mg/kg, po QD measured on day 1. In kind it is ADME, organism-based. The settings on record: in vivo. In outline:
as §1

Data set [18] can be described thus: Dissociation constant, pKa of the compound. In kind it is physicochemical.
Data set [19] has as its system CYP1A1. Kind of data set: Induction of CYP1A1 mRNA expression in Sprague-Dawley rat hepatic microsomes at 15 mg/kg, po QD for 4 days relative to control. In kind it is ADME, organism-based, Liver. Particulars: read-out: FC. In outline: as §2
A short description of data set [20]: Cmax in Sprague-Dawley rat at 19 mg/kg, po QD measured on day 1. Set-up: dose 19 mg/kg, route oral. In kind it is ADME, organism-based. Particulars: in vivo. In outline: as §1
The nature of data set [21]: Cmax in Sprague-Dawley rat at 19 mg/kg, po QD measured on day 4. Set-up: dose 19 mg/kg, route oral. In kind it is ADME, organism-based. The settings on record: in vivo. The procedure, abridged:
as §1

Data set [22] relates to CYP1A1. Kind of data set: Induction of CYP1A1 mRNA expression in Sprague-Dawley rat hepatic microsomes at 19 mg/kg, po QD for 4 days relative to control. Particulars: read-out: FC. The class given is ADME, organism-based, Liver. The procedure, abridged: as §2
Data set [23] in a line: AUC in Sprague-Dawley rat at 19 mg/kg, po QD measured on day 1. In kind it is ADME, organism-based. The settings on record: in vivo. In outline: as §1
The subject of data set [24] is Rattus norvegicus. Briefly: Dose normalized AUC in Sprague-Dawley rat at 19 mg/kg, po QD measured on day 4. In kind it is ADME, organism-based. The settings on record: in vivo. The procedure, abridged:
as §1

A short description of data set [25]: AUC in Sprague-Dawley rat at 19 mg/kg, po QD measured on day 4. Particulars: in vivo. The class given is ADME, organism-based. The procedure, abridged:
as §1

In data set [26] the test system is CYP1A2. Briefly: Induction of CYP1A2 mRNA expression in Sprague-Dawley rat hepatic microsomes at 19 mg/kg, po QD for 4 days relative to control. In kind it is ADME, organism-based, Liver. Particulars: read-out: FC.
Data set [27] has as its system Rattus norvegicus. Kind of data set: Dose normalized AUC in Sprague-Dawley rat at 19 mg/kg, po QD measured on day 1. In kind it is ADME, organism-based. Particulars: in vivo. The procedure, abridged:
as §1

Data set [28] in a line: Cmax in Sprague-Dawley rat at 24 mg/kg, po QD measured on day 4. The arrangement: dose 24 mg/kg, route oral. The settings on record: in vivo. In kind it is ADME, organism-based. In outline: as §1
A short description of data set [29]: AUC in Sprague-Dawley rat at 24 mg/kg, po QD measured on day 4. The class given is ADME, organism-based. The settings on record: in vivo. In outline:
as §1

For data set [30], the system named is CYP1A1. Briefly: Induction of CYP1A1 mRNA expression in Sprague-Dawley rat hepatic microsomes at 24 mg/kg, po QD for 4 days relative to control. The class given is ADME, organism-based, Liver. Particulars: read-out: FC. The procedure, abridged: as §2
Data set [31] concerns CYP1A2. Briefly: Induction of CYP1A2 mRNA expression in Sprague-Dawley rat hepatic microsomes at 24 mg/kg, po QD for 4 days relative to control. In kind it is ADME, organism-based, Liver. The settings on record: read-out: FC.
A short description of data set [32]: Cmax in Sprague-Dawley rat at 24 mg/kg, po QD measured on day 1. Particulars: in vivo. The class given is ADME, organism-based. Set-up: dose 24 mg/kg, route oral. In outline:
as §1

Data set [33] can be described thus: AUC in Sprague-Dawley rat at 24 mg/kg, po QD measured on day 1. The class given is ADME, organism-based. The settings on record: in vivo. In outline: as §1
The test system of data set [34] is Rattus norvegicus. Briefly: Dose normalized AUC in Sprague-Dawley rat at 24 mg/kg, po QD measured on day 4. The class given is ADME, organism-based. Particulars: in vivo. In outline:
as §1

The subject of data set [35] is Rattus norvegicus. Briefly: Dose normalized AUC in Sprague-Dawley rat at 24 mg/kg, po QD measured on day 1. In kind it is ADME, organism-based. The settings on record: in vivo. The procedure, abridged:
as §1

A word on the bioavailability: it is the share of a dose that reaches the circulation, judged against a reference dose that is usually intravenous. Low values mean little systemic uptake, high ones much systemic uptake. The term Cmax denotes the maximum level reached in the sampled fluid or tissue. Usually logD stands for the decadic logarithm of the distribution of all forms, ionised or not, between an organic phase and buffer at a given pH. High values mean higher lipophilicity, low ones lower lipophilicity. As usually defined, the AUC is concentration integrated over time. Low readings indicate low exposure, high ones high exposure. In general, pKa refers to the pH at which an ionisable group is half protonated. High values mean a group that holds its proton tightly, low ones a group that gives up its proton readily.

As for `CC(C)Oc1ccc(-c2nc(-c3ccc4c(c3)CCN(C(CO)CO)CC4)no2)cc1C#N`, in data set [1], the bioavailability came out at 68%. The AUC/dose with Rattus norvegicus [2] worked out at 59 kg·min/L; in the data set on Rattus norvegicus [6] it was 48 kg·min/L. Besides, the Cmax came out at 1600 ng/mL in data set [3] and 1380 ng/mL in data set [4]. Further, the fold induction at 96 h in the data set with CYP1A2 [5] turned out to be 7.3; with CYP1A1 [10], 604. Besides, in data set [7], the logD came out at 2.78. Also, the AUC is 23100 ng·h/mL in [8] and 23000 ng·h/mL in [9].
Turning to `Cc1c(-c2noc(-c3ccc(OC(C)C)c(C#N)c3)n2)ccc2c1CCN(C(CO)CO)CC2`, the fold induction at 96 h is 1.9 in the data set with CYP1A2 [11] and 275 in the data set on CYP1A1 [19]. Besides, the results for the Cmax in data set [12] and in data set [15] were 670 ng/mL and 550 ng/mL, respectively. For the same compound, the AUC came out at 11500 ng·h/mL in data set [13] and 9100 ng·h/mL in [16]. Besides, the AUC/dose in the data set on Rattus norvegicus [14] was determined as 46 kg·min/L; in the data set with Rattus norvegicus [17], 36 kg·min/L. In data set [7], this compound yielded a logD of 2.64. In data set [18], the pKa is 8.2.
As to `Cc1c(-c2noc(-c3ccc(OC(C)C)c(C#N)c3)n2)ccc2c1CCN(C[C@@H](O)CO)CC2`, the Cmax was 1290 ng/mL in data set [20] and 1530 ng/mL in [21]. In addition, the fold induction at 96 h in the data set with CYP1A1 [22] came out at 126; with CYP1A2 [26] it was 1.7. In addition, the logD in [7] was 2.36. Besides, the results for the AUC in [23] and in [25] were 20800 ng·h/mL and 26000 ng·h/mL, respectively. In addition, the AUC/dose in the data set with Rattus norvegicus [24] is 83 kg·min/L; in the data set on Rattus norvegicus [27] it was 65 kg·min/L. The pKa in data set [18] came out at 8.4.
With `Cc1c(-c2noc(-c3cnc(NC(C)C)c(C#N)c3)n2)ccc2c1CCN(C(CO)CO)CC2`, the figures for the Cmax in [28] and in [32] were 1350 ng/mL and 1140 ng/mL, respectively. Besides, the AUC came to 24900 ng·h/mL in [29] and 17000 ng·h/mL in [33]. Also, the fold induction at 96 h in the data set on CYP1A1 [30] stood at 81; with CYP1A2 [31], 2. In addition, the AUC/dose came out at 63 kg·min/L in the data set on Rattus norvegicus [34] and 43 kg·min/L with Rattus norvegicus [35]. In data set [7], this compound had a logD of 2.44. In data set [18], this compound yielded a pKa of 8.3.
Turning to `Cc1c(-c2noc(-c3ccc(OC(C)C)c(C#N)c3)n2)ccc2c1CCN(C(CO)CO)C2`, the AUC/dose came to 16 kg·min/L in the data set with Rattus norvegicus [2] and 9 kg·min/L in the data set with Rattus norvegicus [6]. The Cmax in data set [3] stood at 440 ng/mL; in data set [4], 790 ng/mL. Also, the fold induction at 96 h was determined as 1.5 in the data set on CYP1A2 [5] and 1.4 in the data set on CYP1A1 [10]. In addition, the logD in data set [7] is 2.76. The AUC in data set [8] came to 7640 ng·h/mL; in [9], 4420 ng·h/mL.
